Source: ChEMBL document CHEMBL3045116, “Synthesis and biological evaluation of 2-(5-substituted-1-((diethylamino)methyl)-2-oxoindolin-3-ylidene)-N-substituted-hydrazinecarbothioamides” (Med Chem Res, 2013)

Columns and labels:
[1] = Cytotoxicity against Chlorocebus aethiops (African green monkey) Vero cells assessed as change in cellular morphology; type: cell-based; details: chlorocebus sabaeus
Bacillus subtilis = assay: Antibacterial activity against Bacillus subtilis assessed as growth inhibition at 50 ug/ml by cup-plate method (reference value: 8 to 10 mm); type: functional; details: read-out: DIZ
[2] = Inhibition of beta lactamase assessed as time for decolorization of iodine (reference value: 79.5 secs)
Human alphaherpesvirus 1 [3] = assay: Antiviral activity against Human herpesvirus 1 strain KOS infected human HEL cells assessed as reduction of virus-induced cytopathic effect after 3 days by colorimetric formazan-based MTS assay; type: functional, organism-based; details: Human alphaherpesvirus 1, KOS, 72 h
How it was run: (§1)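 Confluent cell monolayers were infected with 100 CCID50 of virus, and serial dilutions of compound were added at the time of infection.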

Salmonella typhi = assay: Antibacterial activity against Salmonella enterica subsp. enterica serovar Typhi assessed as growth inhibition at 50 ug/ml by cup-plate method (reference value: 8 to 10 mm); type: functional; details: read-out: DIZ
L1210 = assay: Cytotoxicity against Mus musculus (mouse) L1210 cells assessed as growth inhibition after 48 hr by coulter counter analysis; type: functional, cell-based; details: L1210, 48 h
How it was run: (§2)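 Cells in growth medium were allowed to proliferate with variable compound amounts at 37 °C in a humidified CO2 atmosphere. Incubation ran 48 h for L1210, 72 h for CEM and 96 h for HeLa. Cells were then counted with a Coulter counter.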

Punta Toro virus = assay: Antiviral activity against Punta Toro virus infected in African green monkey Vero cells assessed as reduction of virus-induced cytopathic effect after 3 days by colorimetric formazan-based MTS assay; type: functional, organism-based; details: 72 h; how it was run: as §1
[4] = system: Vesicular stomatitis virus; assay: Antiviral activity against Vesicular stomatitis virus infected human HeLa cells assessed as reduction of virus-induced cytopathic effect after 3 days by colorimetric formazan-based MTS assay; type: functional, organism-based; details: 72 h; how it was run: as §1
[5] = system: Respiratory syncytial virus; assay: Antiviral activity against Respiratory syncytial virus infected human HeLa cells assessed as reduction of virus-induced cytopathic effect after 3 days by colorimetric formazan-based MTS assay; type: functional, organism-based; details: 72 h; how it was run: as §1
[6] = Inhibition of beta lactamase assessed as increase in time taken for iodine decolorization relative to control; design: concentration or dose not given beside the values; details: concentration not given here
Escherichia coli = assay: Antibacterial activity against Escherichia coli assessed as growth inhibition at 50 ug/ml by cup-plate method (reference value: 8 to 10 mm); type: functional; details: read-out: DIZ
Felid alphaherpesvirus 1 = assay: Antiviral activity against Felid herpesvirus 1 infected cat CRFK cells assessed as reduction of virus-induced cytopathic effect after 3 days by colorimetric formazan-based MTS assay; type: functional, organism-based; details: Felid alphaherpesvirus 1, CRFK, 72 h
How it was run: (§3)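 Cells grown to confluency in 96-well plates ([…], Vero for lines 9–10) were infected with 100 CCID50 of virus, and serial compound dilutions were added at infection. Plates were incubated at 37 °C for 3 days, until complete CPE appeared in untreated virus controls.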

Candida albicans = assay: Antifungal activity against Candida albicans assessed as growth inhibition at 50 ug/ml by cup-plate method (reference value: 8 to 10 mm); type: functional; details: read-out: DIZ
[7] = (§4) Cytotoxicity against Homo sapiens (human) HeLa cells assessed as change in cellular morphology; type: cell-based; details: HeLa cells
How it was run: (§5)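 Uninfected cells were exposed to compound in parallel with the antiviral cultures. The read-out is the minimum cytotoxic concentration that causes a microscopically detectable alteration of normal cell morphology.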

HeLa = assay: as §4; type: cell-based; details: hela; how it was run: as §5
Human alphaherpesvirus 1 [8] = assay: Antiviral activity against acyclovir-resistant thymidine kinase negative Human herpesvirus 1 strain KOS infected human HEL cells assessed as reduction of virus-induced cytopathic effect after 3 days by colorimetric formazan-based MTS assay; type: functional, organism-based; details: Human alphaherpesvirus 1, KOS, 72 h; how it was run: as §1
[9] = Cytotoxicity against Homo sapiens (human) HEL cells assessed as change in cellular morphology; type: cell-based
Coxsackievirus B4 [10] = assay: Antiviral activity against Human coxsackievirus B4 infected African green monkey Vero cells assessed as reduction of virus-induced cytopathic effect after 3 days by colorimetric formazan-based MTS assay; type: functional, organism-based; details: Enterovirus B, 72 h; how it was run: as §1
Vaccinia virus = assay: Antiviral activity against Vaccinia virus infected human HEL cells assessed as reduction of virus-induced cytopathic effect after 3 days by colorimetric formazan-based MTS assay; type: functional, organism-based; details: Orthopoxvirus vaccinia, 72 h; how it was run: as §1
CCRF-CEM = assay: Cytotoxicity against Homo sapiens (human) CEM cells assessed as growth inhibition after 72 hr by coulter counter analysis; type: functional, cell-based; how it was run: as §2
Staphylococcus aureus = assay: Antibacterial activity against Staphylococcus aureus assessed as growth inhibition at 50 ug/ml by cup-plate method (reference value: 8 to 10 mm); type: functional; details: read-out: DIZ
Klebsiella pneumoniae = assay: Antibacterial activity against Klebsiella pneumoniae assessed as growth inhibition at 50 ug/ml by cup-plate method (reference value: 8 to 10 mm); type: functional; details: read-out: DIZ
MDCK = assay: (§6) Cytotoxicity against MDCK cells assessed as change in cellular morphology; type: cell-based, Canis lupus familiaris; details: dog, mdck; how it was run: as §5
[11] = as §6; type: cell-based, Canis lupus familiaris; details: dog, MDCK cells; how it was run: as §5
[12] = system: Vesicular stomatitis virus; assay: Antiviral activity against Vesicular stomatitis virus infected human HEL cells assessed as reduction of virus-induced cytopathic effect after 3 days by colorimetric formazan-based MTS assay; type: functional, organism-based; details: 72 h; how it was run: as §1
Human alphaherpesvirus 2 = assay: Antiviral activity against Human herpesvirus 2 strain G infected human HEL cells assessed as reduction of virus-induced cytopathic effect after 3 days by colorimetric formazan-based MTS assay; type: functional, organism-based; details: Human alphaherpesvirus 2, strain G, 72 h; how it was run: as §1
Aspergillus niger = assay: Antifungal activity against Aspergillus niger assessed as growth inhibition at 50 ug/ml by cup-plate method (reference value: 8 to 10 mm); type: functional; details: read-out: DIZ
Influenza B virus = assay: Antiviral activity against Influenza B virus infected in MDCK cells assessed as reduction of virus-induced cytopathic effect after 3 days by colorimetric formazan-based MTS assay; type: functional, organism-based; details: 72 h; how it was run: as §1
[13] = system: Feline infectious peritonitis virus; assay: Antiviral activity against Feline Infectious peritonitis virus infected cat CRFK cells assessed as reduction of virus-induced cytopathic effect after 3 days by colorimetric formazan-based MTS assay; type: functional, organism-based; details: Alphacoronavirus 1, CRFK, 72 h; how it was run: as §1
Influenza A virus H3N2 = assay: Antiviral activity against Influenza A virus H3N2 infected MDCK cells assessed as reduction of virus-induced cytopathic effect after 3 days by colorimetric formazan-based MTS assay; type: functional, organism-based; details: 72 h; how it was run: as §1
Proteus vulgaris = assay: Antibacterial activity against Proteus vulgaris assessed as growth inhibition at 50 ug/ml by cup-plate method (reference value: 8 to 10 mm); type: functional; details: read-out: DIZ
Influenza A virus = assay: Antiviral activity against Unidentified Influenza A virus (H1N1) infected MDCK cells assessed as reduction of virus-induced cytopathic effect after 3 days by colorimetric formazan-based MTS assay; type: functional, organism-based; details: 72 h; how it was run: as §1
Respirovirus muris = assay: Antiviral activity against Sendai virus infected African green monkey Vero cells assessed as reduction of virus-induced cytopathic effect after 3 days by colorimetric formazan-based MTS assay; type: functional, organism-based; details: 72 h
Coxsackievirus B4 [14] = assay: Antiviral activity against Human coxsackievirus B4 infected human HeLa cells assessed as reduction of virus-induced cytopathic effect after 3 days by colorimetric formazan-based MTS assay; type: functional, organism-based; details: Enterovirus B, 72 h; how it was run: as §1
[15] = system: Mammalian orthoreovirus 1; assay: Antiviral activity against Mammalian orthoreovirus 1 infected African green monkey Vero cells assessed as reduction of virus-induced cytopathic effect after 3 days by colorimetric formazan-based MTS assay; type: functional, organism-based; details: Mammalian orthoreovirus 1, Vero, 72 h; how it was run: as §3
[16] = Cytotoxicity against Felis catus (cat) CRFK cells assessed as change in cellular morphology; type: cell-based; details: crfk; how it was run: as §5
Human respirovirus 3 = assay: Antiviral activity against Human parainfluenza virus 3 infected African green monkey Vero cells assessed as reduction of virus-induced cytopathic effect after 3 days by colorimetric formazan-based MTS assay; type: functional, organism-based; details: Human respirovirus 3, Vero, 72 h; how it was run: as §3

Compound	MCC [1] [µM]	zone of inhibition at 50 µg/mL (Bacillus subtilis) [mm]	TIME [2] [h]	EC50 (Human alphaherpesvirus 1 [3]) [µM]	zone of inhibition at 50 µg/mL (Salmonella typhi) [mm]	IC50 (L1210) [µM]	EC50 (Punta Toro virus) [µM]	EC50 [4] [µM]	EC50 [5] [µM]	inhibition [6] [%]	zone of inhibition at 50 µg/mL (Escherichia coli) [mm]	EC50 (Felid alphaherpesvirus 1) [µM]	zone of inhibition at 50 µg/mL (Candida albicans) [mm]	MCC [7] [µM]	CC50 (HeLa) [µM]	EC50 (Human alphaherpesvirus 1 [8]) [µM]	MCC [9] [µM]	EC50 (Coxsackievirus B4 [10]) [µM]	EC50 (Vaccinia virus) [µM]	IC50 (CCRF-CEM) [µM]	other results
CCN(CC)CN1C(=O)/C(=N/NC(=S)Nc2ccccc2)c2ccccc21	100	11	0.0443	20	21	13	> 20	> 20	> 20	50.2	11	> 20	21	≥ 20	10.8	> 100	> 100	> 20	20	11	zone of inhibition at 50 µg/mL (Staphylococcus aureus): 11 mm; zone of inhibition at 50 µg/mL (Klebsiella pneumoniae): 11 mm; CC50 (MDCK): 1600 nM; MCC [11]: 800 nM; EC50 [12]: > 100 µM; EC50 (Human alphaherpesvirus 2): 15 µM; zone of inhibition at 50 µg/mL (Aspergillus niger): 21 mm; EC50 (Influenza B virus): > 160 nM; EC50 [13]: > 20 µM; EC50 (Influenza A virus H3N2): > 160 nM; zone of inhibition at 50 µg/mL (Proteus vulgaris): 21 mm; EC50 (Influenza A virus): > 160 nM; EC50 (Respirovirus muris): > 20 µM; EC50 (Coxsackievirus B4 [14]): > 20 µM; EC50 [15]: > 20 µM; CC50 [16]: 32.3 µM; EC50 (Human respirovirus 3): > 20 µM
CCN(CC)CN1C(=O)/C(=N/NC(=S)Nc2ccc(Cl)cc2)c2ccccc21	20	21	0.036	15	11	11	> 4	> 4	> 4	38.7	21	> 0.8	11	≥ 4	9.8	≥ 20	100	> 4	≥ 20	10	zone of inhibition at 50 µg/mL (Staphylococcus aureus): 11 mm; zone of inhibition at 50 µg/mL (Klebsiella pneumoniae): 11 mm; CC50 (MDCK): 400 nM; MCC [11]: 800 nM; EC50 [12]: > 20 µM; EC50 (Human alphaherpesvirus 2): 15 µM; zone of inhibition at 50 µg/mL (Aspergillus niger): 11 mm; EC50 (Influenza B virus): > 160 nM; EC50 [13]: > 0.8 µM; EC50 (Influenza A virus H3N2): > 160 nM; zone of inhibition at 50 µg/mL (Proteus vulgaris): 11 mm; EC50 (Influenza A virus): > 160 nM; EC50 (Respirovirus muris): > 4 µM; EC50 (Coxsackievirus B4 [14]): > 4 µM; EC50 [15]: > 4 µM; CC50 [16]: 4 µM; EC50 (Human respirovirus 3): > 4 µM
